Experimental findings from ChEMBL document CHEMBL1157562, “Piperazinyl glutamate pyridines as potent orally bioavailable P2Y12 antagonists for inhibition of platelet aggregation” (J Med Chem, 2010) are described below.

As usually defined, the Ki is the equilibrium dissociation constant of an inhibitor or competing ligand from its target. Broadly, the IC50 is the concentration that gives 50% inhibition. The half-life is how long it takes for the measured level to halve. Higher therefore signals slow loss. What is called bioavailability is dose-corrected exposure relative to a reference, in per cent. High values mean much systemic uptake, low ones little systemic uptake. A word on the Papp: it is the rate of passage across a membrane or cell layer, normalised by area and donor concentration.

For one data set, the target named is P2Y purinoceptor 12 (Homo sapiens, UniProt Q9H244). In words: Displacement of [33P]ADP from human recombinant P2Y12 receptor expressed in CHO cells. Format: cell-based. A digest of the protocol: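 Washed membranes from CHO cells expressing synthetic human P2Y12, incubated 1 h at room temperature with 0.2 nM 33P-MeSADP in 50 mM Tris/100 mM NaCl/1 mM EDTA. Compound was tested as a 7-point 3-fold series in triplicate. Nonspecific binding was defined with 300 nM 2-MeSADP, followed by filtration.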
Chain of P2Y purinoceptor 12 (Q9H244 whole entry): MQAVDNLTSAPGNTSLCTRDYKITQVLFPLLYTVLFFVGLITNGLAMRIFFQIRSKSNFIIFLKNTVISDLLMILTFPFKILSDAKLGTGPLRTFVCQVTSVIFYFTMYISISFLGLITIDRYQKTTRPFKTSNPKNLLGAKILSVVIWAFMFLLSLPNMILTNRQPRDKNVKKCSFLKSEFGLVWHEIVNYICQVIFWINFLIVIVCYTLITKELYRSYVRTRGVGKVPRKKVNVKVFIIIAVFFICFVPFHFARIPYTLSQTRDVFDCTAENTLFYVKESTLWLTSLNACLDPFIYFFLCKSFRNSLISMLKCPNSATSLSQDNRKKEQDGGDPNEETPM

The nature of data set [1]: Antiplatelet aggregation activity against adenosine diphosphate-induced human platelet rich plasma assessed as inhibition of platelet aggregation by turbidimetric method. Format: functional. In a few lines:
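Human PRP, prepared by two-step centrifugation and adjusted to 330 000 platelets/μL with PPP. Compound was preincubated 5 min at 37 °C in 0.5% DMSO, then 20 μM ADP was added. OD626 was read kinetically for 15 min at 37 °C with mixing between reads.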

The test system of a further data set is Platelet. Nature of the data set: Relative potency, ratio of IC50 for drug to IC50 for AZD-6140 for platelet aggregation in human platelet rich plasma. Format: functional.
Data set [2] can be described thus: Clearance in Sprague-Dawley rat at 2 mg/kg, iv and 5 mg/kg, po. The settings on record: in vivo. Format: ADME, organism-based. A digest of the protocol: (§1)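 Rats received 2 mg/kg iv infusion or 5 mg/kg po, in 50% PEG400/40% PBS/10% ethanol.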
A short description of data set [3]: Volume of distribution at steady state in Sprague-Dawley rat at 2 mg/kg, iv and 5 mg/kg, po. It counts as ADME, organism-based. The conditions noted are these: in vivo, read-out: Vdss. A digest of the protocol:
as §1

A short description of data set [4]: Half life in Sprague-Dawley rat at 2 mg/kg, iv and 5 mg/kg, po. Format: ADME, organism-based. The settings on record: in vivo. A digest of the protocol:
as §1

The next data set is described as follows: in vivo. The settings on record: Sprague-Dawley, rat, po, 5 mg/kg.
Data set [5] can be described thus: Apparent permeability across human Caco-2 cells. Format: ADME, cell-based.
Data set [6] in a line: Solubility of the compound. Format: physicochemical.
The nature of data set [7]: Chemical stability of the compound. It counts as physicochemical.
Data set [8] in a line: Antiplatelet aggregation activity against adenosine diphosphate-induced human platelet rich plasma assessed as inhibition of platelet aggregation by chronolog PRP aggregometry assay. The conditions noted are these: read-out: IC50(app).
Data set [9] is filed under the species Rattus norvegicus. Nature of the data set: Antithrombotic activity in rat venous thrombus model assessed as inhibition of injury-induced thrombosis. It counts as functional, organism-based. A digest of the protocol:
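Rats given test compound orally; thrombosis induced by vascular injury with ferric chloride; thrombus formation was scored as the read-out.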

The species named for data set [10] is Rattus norvegicus. Nature of the data set: Toxicity in rat assessed as adverse effects. It counts as organism-based. The settings on record: in vivo.
A further data set is filed under the species Canis familiaris. Nature of the data set: Toxicity in dog assessed as adverse effects. Format: organism-based, Canis lupus familiaris. The conditions noted are these: in vivo.
Data set [11] is filed under the species Rattus norvegicus. The settings on record: in vivo, po, 5 mg/kg.

SMILES strings stand for the structures.

Turning to `CCCCCCOC(=O)N1CCN(C(=O)[C@H](CCC(=O)O)NC(=O)c2cc(OC3CCNCC3)cc(-c3ccccc3)n2)CC1`, the Ki on P2Y purinoceptor 12 was found to be 9.4 nM. Further, the IC50 in data set [1] (Homo sapiens, Platelet, Plasma) was found to be 2400 nM. For the same compound, the “Ratio IC50” value in the data set with Platelet is given as 1.8. For the same compound, the clearance in data set [2] was determined as 150 mL/min/kg. Also, the Vd in data set [3] came out at 6.9 L/kg. The half-life in [4] is 30 min. Also, in the data set “in vivo”, the bioavailability worked out at 1%.
Turning to `CCCCOC(=O)N1CCN(C(=O)[C@H](CCC(=O)O)NC(=O)c2cc(OCCOC)cc(-c3ccccc3)n2)CC1`, the IC50 in [1] (Homo sapiens, Platelet, Plasma) was 4500 nM. Also, the “Ratio IC50” value with Platelet is 2.9. Moreover, the Papp in [5] was found to be 1.1 ×10⁻⁶ cm/s.
As to `CCCCOc1cc(C(=O)N[C@@H](CCC(=O)O)C(=O)N2CCN(C(=O)OCC)CC2)nc(-c2ccccc2)c1`, the Ki at P2Y purinoceptor 12 amounted to 60 nM. The IC50 in data set [1] (Homo sapiens, Platelet, Plasma) was found to be 34000 nM. For the same compound, the “Ratio IC50” value in the data set on Platelet came to 32. Further, the clearance in data set [2] was 109 mL/min/kg. Moreover, the Vd in data set [3] was determined as 3.9 L/kg. The half-life in data set [4] was 24 min. The compound also came in with a bioavailability in “in vivo” of 72%.
Take `CCCCCOC(=O)N1CCN(C(=O)[C@H](CCC(=O)O)NC(=O)c2cc(N3CCC(COC)CC3)cc(-c3ccccc3)n2)CC1`: the IC50 in data set [1] (platelet) is 3900 nM; in data set [8], 1800 nM. Further, the solubility entry in data set [6] is listed as “Soluble”. For the same compound, in [7], the Stability entry is on record as “Stable”. Moreover, the inhibition result in the data set listed under Rattus norvegicus [9] was “Dose-dependent effect”. For the same compound, the Activity result in the data set listed under Rattus norvegicus [10] and in the data set listed under Canis familiaris was “Non-toxic” each time.
As for `CCOC(=O)N1CCN(C(=O)[C@H](CCC(=O)O)NC(=O)c2cc(OCCOC)cc(-c3ccccc3)n2)CC1`, the Ki on P2Y purinoceptor 12 worked out at 140 nM. In addition, the half-inhibitory concentration (IC50) in data set [1] (Homo sapiens, Platelet, Plasma) came out at 6000 nM. In addition, the “Ratio IC50” value in the data set on Platelet is recorded as 8. In [2], the clearance worked out at 94 mL/min/kg. The Vd in data set [3] was 13.6 L/kg. Besides, the half-life in [4] was 12 min. For the same compound, the bioavailability in “in vivo” came to 33%.
For `CCCCCOC(=O)N1CCN(C(=O)[C@H](CCC(=O)O)NC(=O)c2cc(OCCOC)cc(-c3ccccc3)n2)CC1`, in data set [1] (Homo sapiens, Platelet, Plasma), the IC50 turned out to be 4300 nM. The “Ratio IC50” value with Platelet is on record as 3.2. The clearance in [2] is 46 mL/min/kg. Besides, in [3], the Vd stood at 2.3 L/kg. In addition, in data set [4], the half-life was 36 min. The compound further showed a F in the data set filed under Rattus norvegicus [11] of 183%.
As to `CCCNc1cc(C(=O)N[C@@H](CCC(=O)O)C(=O)N2CCN(C(=O)OCC)CC2)nc(-c2ccccc2)c1`, the IC50 in data set [1] (Homo sapiens, Platelet, Plasma) came out at 28000 nM. In the data set with Platelet, the “Ratio IC50” value is recorded as 28. This compound showed a clearance in data set [2] of 85 mL/min/kg. Moreover, in [3], the Vd stood at 3.8 L/kg. The same compound gave a half-life in [4] of 30 min. In addition, the bioavailability in the data set “in vivo” turned out to be 80%.
As to `CCOC(=O)N1CCN(C(=O)[C@H](CCC(=O)O)NC(=O)c2cccc(-c3ccccc3)n2)CC1`, on P2Y purinoceptor 12, the Ki turned out to be 209 nM. In [1] (Homo sapiens, Platelet, Plasma), the IC50 was 71000 nM. This compound also gave a clearance in [2] of 98 mL/min/kg. For the same compound, the Vd in data set [3] is 15.5 L/kg. In [4], this compound had a half-life of 108 min. In addition, the bioavailability in “in vivo” came out at 34%.
Consider `CCCCCOC(=O)N1CCN(C(=O)[C@H](CCC(=O)O)NC(=O)c2cc(NCCO)cc(-c3ccccc3)n2)CC1`, for which the Ki at P2Y purinoceptor 12 worked out at 5.7 nM. In addition, in [1] (Homo sapiens, Platelet, Plasma), the IC50 was 3800 nM. Also, the “Ratio IC50” value with Platelet amounted to 3.2. This compound showed a clearance in data set [2] of 103 mL/min/kg. In addition, the Vd in data set [3] is 3.9 L/kg. For the same compound, the half-life in data set [4] is 24 min. The same compound came in with a bioavailability in “in vivo” of 8%.
Take `CCCCCOC(=O)N1CCN(C(=O)[C@H](CCC(=O)O)NC(=O)c2cc(OCC3CCN(CCOC)CC3)cc(-c3ccccc3)n2)CC1`: the Ki on P2Y purinoceptor 12 was 5.3 nM. Further, in data set [1] (Homo sapiens, Platelet, Plasma), the IC50 turned out to be 550 nM. Besides, the “Ratio IC50” value in the data set with Platelet is given as 0.73. Moreover, in data set [2], the clearance was 141 mL/min/kg. Moreover, the Vd in [3] is 10.9 L/kg. Besides, the half-life in data set [4] is 53.4 min.
As for `CCCCCOC(=O)N1CCN(C(=O)[C@H](CCC(=O)O)NC(=O)c2cc(CCCN(CC)CC)cc(-c3ccccc3)n2)CC1`, the Ki at P2Y purinoceptor 12 came out at 22 nM. Further, the IC50 in data set [1] (Homo sapiens, Platelet, Plasma) worked out at 1100 nM. Besides, in the data set on Platelet, the “Ratio IC50” value worked out at 1.6. Also, the clearance in data set [2] was found to be 96 mL/min/kg. The Vd in [3] was determined as 9.2 L/kg. The half-life in data set [4] was 66 min.
With `CCCCCOC(=O)N1CCN(C(=O)[C@H](CCC(=O)O)NC(=O)c2cc(N3CCC(N4CCCC4)CC3)cc(-c3ccccc3)n2)CC1`, at P2Y purinoceptor 12, the Ki came to 9 nM. For the same compound, the concentration for half-maximal inhibition (IC50) in data set [1] (Homo sapiens, Platelet, Plasma) is 1200 nM. In the data set on Platelet, the “Ratio IC50” value was 0.57. This compound also showed a clearance in data set [2] of 52 mL/min/kg. In [3], the Vd stood at 7.3 L/kg. The compound further had a half-life in data set [4] of 96 min.
`CCCCCOC(=O)N1CCN(C(=O)[C@H](CCC(=O)O)NC(=O)c2cc(OC(=O)N3CCCC3)cc(-c3ccccc3)n2)CC1`: the Ki on P2Y purinoceptor 12 amounted to 7.7 nM. In addition, the IC50 in data set [1] (Homo sapiens, Platelet, Plasma) turned out to be 1800 nM. Besides, in the data set with Platelet, the “Ratio IC50” value turned out to be 1. The compound also gave a clearance in data set [2] of 46 mL/min/kg. In [3], the Vd is 2.3 L/kg. The half-life in data set [4] is 36 min.
For `CCCCCOC(=O)N1CCN(C(=O)[C@H](CCC(=O)O)NC(=O)c2cc(O)cc(-c3ccccc3)n2)CC1`, at P2Y purinoceptor 12, the Ki was 11 nM. Further, the concentration for half-maximal inhibition (IC50) in data set [1] (Homo sapiens, Platelet, Plasma) was 10000 nM. For the same compound, the “Ratio IC50” value with Platelet was found to be 7.2. The clearance in data set [2] was 675 mL/min/kg. In addition, the Vd in data set [3] turned out to be 29 L/kg. For the same compound, the half-life in [4] was 30 min. In “in vivo”, the bioavailability was 66%.
`CCCCCOC(=O)N1CCN(C(=O)[C@H](CCC(=O)O)NC(=O)c2cc(OC(=O)N3CCOCC3)cc(-c3ccccc3)n2)CC1`: the Ki on P2Y purinoceptor 12 was 4.8 nM. For the same compound, the IC50 in data set [1] (Homo sapiens, Platelet, Plasma) came out at 1700 nM. Also, the “Ratio IC50” value in the data set with Platelet is reported as 0.99. In data set [2], this compound had a clearance of 220 mL/min/kg. Also, the Vd in data set [3] was 31 L/kg. The same compound showed a half-life in [4] of 96 min.
Turning to `CCCCCOC(=O)N1CCN(C(=O)[C@H](CCC(=O)O)NC(=O)c2cc(OC3CCN(CCOC)CC3)cc(-c3ccccc3)n2)CC1`, at P2Y purinoceptor 12, the Ki was found to be 9.9 nM. In addition, in data set [1] (Homo sapiens, Platelet, Plasma), the IC50 came to 1700 nM. In addition, the “Ratio IC50” value with Platelet was 1.7. The clearance in data set [2] stood at 94 mL/min/kg. Also, the Vd in data set [3] is 5.2 L/kg. For the same compound, the half-life in data set [4] is 38.4 min.
`CCCCCOC(=O)N1CCN(C(=O)[C@H](CCC(=O)O)NC(=O)c2cc(C(=O)N3CCOCC3)cc(-c3ccccc3)n2)CC1`: the Ki at P2Y purinoceptor 12 stood at 4.4 nM. Moreover, the IC50 in data set [1] (Homo sapiens, Platelet, Plasma) came out at 710 nM. Moreover, the “Ratio IC50” value with Platelet stood at 1. In data set [2], this compound came in with a clearance of 51 mL/min/kg. The Vd in data set [3] came to 1.1 L/kg. The same compound gave a half-life in [4] of 14.4 min.
In the case of `CCCCCOC(=O)N1CCN(C(=O)[C@H](CCC(=O)O)NC(=O)c2cc(OC3CCN(C(C)=O)CC3)cc(-c3ccccc3)n2)CC1`, on P2Y purinoceptor 12, the Ki stood at 3.6 nM. Moreover, in data set [1] (Homo sapiens, Platelet, Plasma), the IC50 was determined as 1800 nM. Besides, in the data set on Platelet, the “Ratio IC50” value is 1.8. Moreover, the clearance in data set [2] came to 36 mL/min/kg. The Vd in [3] came out at 0.58 L/kg. In addition, the half-life in [4] is 12 min.
